Measured values published in ChEMBL document CHEMBL1140227, “Histone deacetylase inhibitors through click chemistry” (J Med Chem, 2008).

What was measured:
[1] = system: PC-3; experiment: Growth inhibition of human PC3 cells at 10 uM relative to control; format: functional; conditions: values are per cent of control
In short: (§1)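 Single-dose preliminary screen in the NCI human cancer cell line panel, run by the NIH. Percent inhibition of cell line growth was calculated by comparison with untreated samples.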

[2] = system: SW-620; experiment: Growth inhibition of human SW620 cells at 10 uM relative to control; format: functional; conditions: values are per cent of control
In short: (§2)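 Single-dose NCI human tumour cell line screen, run by the NIH. Percent inhibition of cell line growth was calculated by comparison with untreated samples.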

[3] = Growth inhibition of human RPMI8266 cells at 10 uM relative to control; format: functional; conditions: values are per cent of control; in short: as §1
[4] = system: UO-31; experiment: Growth inhibition of human UO31 cells at 10 uM relative to control; format: functional; conditions: values are per cent of control; in short: as §2
[5] = system: HCT-116; experiment: Growth inhibition of human HCT116 cells at 10 uM relative to control; format: functional; conditions: values are per cent of control; in short: as §1
[6] = system: A549; experiment: Growth inhibition of human A549 cells at 10 uM relative to control; format: functional; conditions: values are per cent of control; in short: as §1
[7] = system: DU-145; experiment: Growth inhibition of human DU145 cells at 10 uM relative to control; format: functional; conditions: values are per cent of control; in short: as §1
[8] = system: TK-10; experiment: Growth inhibition of human TK10 cells at 10 uM relative to control; format: functional; conditions: values are per cent of control; in short: as §2
[9] = system: SF-295; experiment: Growth inhibition of human SF295 cells at 10 uM relative to control; format: functional; conditions: values are per cent of control; in short: as §1
[10] = system: ACHN; experiment: Growth inhibition of human ACHN cells at 10 uM relative to control; format: functional; conditions: values are per cent of control; in short: as §1
[11] = system: LOX IMVI; experiment: Growth inhibition of human LOXIMVI cells at 10 uM relative to control; format: functional; conditions: values are per cent of control; in short: as §1
[12] = system: NCI-H23; experiment: Growth inhibition of human NCI-H23 cells at 10 uM relative to control; format: functional; conditions: values are per cent of control; in short: as §1
[13] = system: HT-29; experiment: Growth inhibition of human HT-29 cells at 10 uM relative to control; format: functional; conditions: values are per cent of control; in short: as §1
[14] = system: UACC-257; experiment: Growth inhibition of human UACC257 cells at 10 uM relative to control; format: functional; conditions: values are per cent of control; in short: as §2
[15] = target: Histone deacetylase 1 (Homo sapiens, UniProt Q13547); experiment: Inhibition of human HDAC1
Chain of Histone deacetylase 1 (Q13547 whole entry): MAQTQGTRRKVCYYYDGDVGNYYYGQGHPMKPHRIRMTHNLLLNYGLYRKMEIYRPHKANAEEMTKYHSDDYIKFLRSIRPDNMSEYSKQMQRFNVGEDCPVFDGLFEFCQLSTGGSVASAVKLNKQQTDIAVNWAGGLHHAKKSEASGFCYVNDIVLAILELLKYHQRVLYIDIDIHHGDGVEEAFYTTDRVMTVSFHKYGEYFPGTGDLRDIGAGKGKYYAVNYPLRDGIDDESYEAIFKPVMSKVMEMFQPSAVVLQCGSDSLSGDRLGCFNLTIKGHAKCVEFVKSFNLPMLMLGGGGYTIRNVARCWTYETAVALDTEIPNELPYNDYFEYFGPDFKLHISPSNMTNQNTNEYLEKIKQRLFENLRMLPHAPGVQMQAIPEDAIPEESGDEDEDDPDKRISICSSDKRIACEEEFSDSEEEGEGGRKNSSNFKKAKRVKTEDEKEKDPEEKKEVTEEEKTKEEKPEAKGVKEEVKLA

[16] = cells; format: functional; conditions: Homo sapiens, Cancer cell lines
[17] = system: SN12C; experiment: Growth inhibition of human SN12C cells at 10 uM relative to control; format: functional; conditions: values are per cent of control; in short: as §1
[18] = system: OVCAR-8; experiment: Growth inhibition of human OVCAR8 cells at 10 uM relative to control; format: functional; conditions: values are per cent of control; in short: as §1
[19] = system: MCF7; experiment: Growth inhibition of human MCF7 cells at 10 uM relative to control; format: functional; conditions: values are per cent of control; in short: as §1
[20] = system: BT-549; experiment: Growth inhibition of human BT549 cells at 10 uM relative to control; format: functional; conditions: values are per cent of control; in short: as §1
[21] = system: MDA-MB-468; experiment: Growth inhibition of human MDA-MB-468 cells at 10 uM relative to control; format: functional; conditions: values are per cent of control; in short: as §1
[22] = cells; format: functional; conditions: Homo sapiens, Cancer cell lines; remark: listed apart in the source
[23] = system: OVCAR-3; experiment: Growth inhibition of human OVCAR-3 cells at 10 uM relative to control; format: functional; conditions: values are per cent of control; in short: as §1
[24] = system: MDA-MB-231; experiment: Growth inhibition of human MDA-MB-231 cells at 10 uM relative to control; format: functional; conditions: values are per cent of control; in short: as §1
[25] = system: SF-539; experiment: Growth inhibition of human SF539 cells at 10 uM relative to control; format: functional; conditions: values are per cent of control; in short: as §1
[26] = system: SF-268; experiment: Growth inhibition of human SF268 cells at 10 uM relative to control; format: functional; conditions: values are per cent of control; in short: as §1
[27] = system: OVCAR-5; experiment: Growth inhibition of human OVCAR5 cells at 10 uM relative to control; format: functional; conditions: values are per cent of control; in short: as §1
[28] = system: NCI/ADR-RES; experiment: Growth inhibition of human NCI/ADR-RES cells at 10 uM relative to control; format: functional; conditions: values are per cent of control; in short: as §1
[29] = system: T47D; experiment: Growth inhibition of human T47D cells at 10 uM relative to control; format: functional; conditions: values are per cent of control; in short: as §2
[30] = system: HCT-15; experiment: Growth inhibition of human HCT15 cells at 10 uM relative to control; format: functional; conditions: values are per cent of control; in short: as §1
[31] = cells; format: functional; conditions: Homo sapiens, Cancer cell lines; remark: listed apart in the source
[32] = system: TK-10; experiment: Growth inhibition of human TK10 cells; format: functional
In short: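 NCI five-dose screen, run by the NIH. Each drug was tested at five concentrations alongside a control, using two microtiter plates per cell line. SAHA was included as the standard.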

[33] = system: RXF 393; experiment: Growth inhibition of human […] cells; format: functional

Q: What does the source list for `O=C(/C=C/c1cn(C/C=C/c2ccccc2)nn1)NO`?
A: growth, % of control at 10 µM [1]: 11%; growth, % of control at 10 µM [2]: -61.5%; growth, % of control at 10 µM [3]: -13.9%; growth, % of control at 10 µM [4]: 0.73%; growth, % of control at 10 µM [5]: -69%; growth, % of control at 10 µM [6]: -8.94%; growth, % of control at 10 µM [7]: -28.7%; growth, % of control at 10 µM [8]: -8.37%; growth, % of control at 10 µM [9]: -55.5%; growth, % of control at 10 µM [10]: -51.2%; growth, % of control at 10 µM [11]: -72.6%; growth, % of control at 10 µM [12]: 21.4%; growth, % of control at 10 µM [13]: 12%; growth, % of control at 10 µM [14]: -32.1%; IC50 [15]: 0.104 µM; inhibition at 10 µM [16]: 1%; growth, % of control at 10 µM [17]: 25%; growth, % of control at 10 µM [18]: 1.24%; growth, % of control at 10 µM [19]: 13.6%; growth, % of control at 10 µM [20]: 43.3%; growth, % of control at 10 µM [21]: 45.8%; inhibition at 10 µM [22]: 1%; growth, % of control at 10 µM [23]: -16.2%; growth, % of control at 10 µM [24]: 20.9%; growth, % of control at 10 µM [25]: 5.16%; growth, % of control at 10 µM [26]: -0.08%; growth, % of control at 10 µM [27]: 1.43%; growth, % of control at 10 µM [28]: -14.2%; growth, % of control at 10 µM [29]: -11.9%; growth, % of control at 10 µM [30]: 9.7%; growth percent at 10 µM [31]: -20%; GI50 [32]: 0.495 µM; GI50 [33]: < 0.01 µM
